From ChEMBL document CHEMBL4513216, “Probing the Open Global Health Chemical Diversity Library for Multistage-Active Starting Points for Next-Generation Antimalarials” (ACS Infect Dis, 2020)

Test: Toxicity liver stage against HepG2, at 10uM
Type: cell-based
Design: test concentration 10 uM, cell line HepG2-A16-CD81EGFP
Conditions: human, HepG2-A16-CD81EGFP cells; read-out: INHIBITION
Method in brief: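 Uninfected HepG2-A16-CD81EGFP cells, 3 × 10^3 per well, 1536-well, plated on prespotted compound at 10 μM final, parasite-free screening media added to match infected plates; puromycin 10 μM positive, DMSO 0.5% negative; run in parallel with 48 h PbLuc assay at 37 °C, 5% CO2; viability by CellTiter-Glo luminescence, normalized to controls.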

SMILES | cytotoxicity at 10 µM [%]
CCc1nn(C)c(Cl)c1CN1CCCC2(C1)CN(C)C(=O)O2 (stereo not given) | 5.44
CN1CCN(C2CCN(c3cnc4ccccc4n3)CC2)C1=O | 27.4
CCN(C(=O)CCc1ccc2[nH]ccc2c1)C1CC(=O)NC1=O (stereo not given) | -8.96
CN(Cc1ccccc1F)C(=O)COC(=O)c1cc(Cl)c[nH]1 | 12.4
CC(C)(C)CN[C@@H]1CO[C@H](CNC(=O)C2CCCC2)[C@H]1O | -9.03
CN1C(=O)CC(N(C)Cc2nc3ccccc3c(=O)[nH]2)C1=O (stereo not given) | 7.61
CC(C)Cc1cc(C(=O)N2CCC[C@H]2C(=O)N2CCOCC2)on1 | 6.07
COc1ncc(CN2CCC3(CCCN(CC4CCCCC4)C3)C2)cn1 (stereo not given) | -6.8
COc1nccnc1N1C[C@H]2CC[C@@H](C1)N(CC=C(C)C)C2=O | 1.76
CC1(C)Cc2ccccc2-c2nc(NCCCO)[nH]c(=O)c21 | 3.57
Cc1ccc2c(-c3nc4c([nH]3)CCNC4C(=O)O)cccc2n1 (stereo not given) | -3.15
CNc1cc(C2CCCN2Cc2ccccc2C(=O)O)ccn1 (stereo not given) | -5.28
c1cnc(Nc2cncc(C3CCCN(c4ncccn4)C3)n2)nc1 (stereo not given) | -2.44
O=C(NCC1CC1)C1CCC2(CN(C(=O)c3ccno3)C2)O1 (stereo not given) | -138
COc1ccc2c(c1)CC(C(=O)N(C)Cc1noc3c1CCCC3)CO2 (stereo not given) | -0.551
CSc1ccccc1C(=O)N1C[C@@H]2CC[C@H]1CN(C(=O)C1CCC1)C2 | -6.75
CC(C)Oc1cccc(C(=O)C2CCCN(C(=O)c3ccoc3)C2)c1 (stereo not given) | 1.43
Cc1nn(C)c2ncc(C(=O)N3CCNC(=O)C3)cc12 | -6.62
N#Cc1cccnc1N1CCC(OCc2ccccc2)CC1 | -7.43
COCCN1CCN(Cc2ccoc2)Cc2cccnc21 | -75
c1nc(CCC2CCCN2)cc(N2CCCCCC2)n1 (stereo not given) | -20.6
COC(=O)N1CCN2C[C@H](CO)[C@@H](c3ccccc3)[C@H]2C1 | 6.12

SMILES | cytotoxicity at 10 µM [%]
CC1CCCN1Cc1ccccc1-c1nc(C(C)(C)C)cc(=O)[nH]1 (stereo not given) | 11.4
c1cc(CN2CCC(CCn3cccn3)CC2)cc(Cn2cccn2)c1 | -1.58
O=C(c1cn2cc(Cl)cnc2n1)N1CCOCC(O)(CN2CCCC2)C1 (stereo not given) | -8.42
O=C(c1ccc(-n2ccnc2)cc1)N1CCCC1 | -7.55
Cc1ccsc1CNC(=O)CC1CN(C(=O)OC(C)(C)C)C1 | -4.66
CCOCC(=O)N1Cc2nnn(C)c2C(COCc2ccccn2)C1 (stereo not given) | -3.23
COc1ccc(CN2CC(=O)N(c3ccc(C)cc3)CC2C)cc1O (stereo not given) | 4.84
CCN1Cc2ccccc2CC2(CCN(CC(=O)O)CC2)C1=O | -4.87
C[C@H]1CN(c2ccccn2)C[C@@]12CCN(Cc1cccnc1)C2=O | -1.16
COCC1CCN(C(=O)c2cc(O)nc(CC(C)C)c2)CC1 | -2.7
O=C(NCC1CCOC1)N1CCN(Cc2ccc3c(c2)OCO3)CC1 (stereo not given) | -4.33
Cn1cc(C2CCCN2Cc2cscn2)cn1 (stereo not given) | 4.24
CCCn1nc2c(cc1=O)CN(Cc1cc(C)no1)CC2 | -11.6
O=C(Nc1cc(-c2ccccc2)on1)N1CC[C@H](O)C1 | 4.98
CCC(CNS(N)(=O)=O)Oc1ccccc1F (stereo not given) | 3.01
CC(C)(C)c1csc(CCNC(=O)[C@H](c2ccccc2)n2cnnn2)n1 | 2.07
Cc1cc2c(=O)n3c(nc2s1)CCN(C(=O)c1cn(C)nc1C)CC3 | -22.6
Cc1nc(-c2cnn(C)c2)sc1C(=O)NCc1ccc(C)n1C | 9.25
Cn1cc(N2CCC(NC(=O)c3ccccc3F)C2=O)cn1 (stereo not given) | -1.26
COCC(=O)N[C@H]1C[C@@H](C(=O)NCCc2cccc(Cl)c2)N(C)C1 | 1.72
CCC(C)N1CCc2c(C(=O)N(C)Cc3ccccn3)nn(C)c2C1 (stereo not given) | -2.78
O=C([C@@H]1CN(Cc2nccs2)C[C@H]2OCC[C@H]21)N1CCOCC1 | -105

SMILES | cytotoxicity at 10 µM [%]
CC(C)NC(=O)c1cccc(NC(=O)CCCc2nc(C(C)C)no2)c1 | 5.51
O=C(NCCCc1ccccn1)c1cn(CCN2CCNCC2)nn1 | -3.54
CCN(CC)C(=O)c1ccn(COc2ccc(F)cc2)n1 | 7.55
CCc1ccccc1-c1cc(OC)nc(N)n1 | -3.3
CCc1nccn1CCC(=O)N1CC[C@H](CO)[C@H](O)C1 | -1.2
CCC(CNC(=O)c1c(C)nn(C)c1OC)Oc1ccccc1 (stereo not given) | -4.89
Cc1noc(C)c1CN(C)Cn1c(=O)n(C)c2ccccc21 | 5.25
CC(=O)N(C)C(c1cccnc1)c1ccc(F)c(F)c1 (stereo not given) | -7.69
COc1ccc2c(c1)CCCN2C(=O)CN1CCOC(CN(C)C)C1 (stereo not given) | -2.93
COCCN1C[C@@H]2CN(C(=O)CC3CC3)C[C@@H]2C1=O | 7.8
CN(C)C(=O)CCNC(=O)NCc1ccc(Br)cc1Cl | 2.96
CN1CCOC(CNCCOc2cccc(C#N)c2)C1 (stereo not given) | 7.56
Cn1ccnc1CN1CCN2C[C@H](Oc3cncnc3)C[C@H]2C1 | 8.71
Cc1nn(Cn2ccc(C(=O)N3CCOCC3)n2)c(C)c1Cl | -0.112
CNC(=O)NCC1CCC2(CCN(c3ncccn3)CC2)CO1 (stereo not given) | -107
NC1CCC(CN2CCCn3nc(CNC(=O)C4CCC4)cc3C2)CC1 (stereo not given) | 4.03
Cc1nc[nH]c1CN(C)Cc1cnn(-c2ccc(F)cc2)c1 | 0.345
O=c1[nH]c(-c2cccnc2)nc2c1CCN(S(=O)(=O)N1CCCC1)C2 | 0.384
Cc1nccn1-c1ccccc1CNC(=O)c1cn(CCN)nn1 | 1.58
Fc1cccc(CN2CCC3(CCCN3c3ncccn3)CC2)c1 | 3.62
OCc1c(Cl)ncn1-c1ccc(F)cc1 | 6.61
COc1ccc(CN2CCC3(CC2)NC(=O)CC3c2cnn(C)c2)cc1 (stereo not given) | 0.424

SMILES | cytotoxicity at 10 µM [%]
CCc1cnc(CN(C(C)=O)C2CCN(CCc3ccccc3)C2)o1 (stereo not given) | -8.17
COc1cccc(N2CCN(C(=O)C(OC)c3ccccc3)CC2=O)c1 (stereo not given) | -0.693
CN1Cc2ccccc2CC2(CCN(C(=O)N3CCOCC3)CC2)C1=O | 1.02
CCc1cc(CNC(=O)N(C2CC2)C(C)c2ccco2)on1 (stereo not given) | -0.335
CNc1ccc(C)cc1C(=O)N[C@H]1C[C@H]2CN(C)CCN2C1 | -4.57
Cc1nc2cc(F)cc(C(=O)N3CCN(CCO)CC3)c2nc1C | -3.31
CCc1nc(C)ncc1C(=O)N1CCN(CC)c2ccccc21 | -10.1
CC(C(=O)Nc1cccc(F)c1)N(C)CCN1CCOCC1 (stereo not given) | -9.19
CN1CCCCC1Cc1nc2c(cc1C(N)=O)CCC2 (stereo not given) | -9.55
CSc1nc(N)cc(N2C[C@H]3CC[C@@H](C2)N(CC2CC2)C3=O)n1 | 0.291
COc1ccc(C(C)NCc2nnc(C)s2)cc1F (stereo not given) | -19.8
CN1CCC(CNC(=O)c2cccc(NC(N)=O)c2)c2ccccc21 (stereo not given) | 3.86
CCc1nn(C)c(Cl)c1CN1CCN(c2ccc(Cl)nn2)CC1 | 8.01
CC(Cn1cccn1)NCc1nc(-c2cccnc2)no1 (stereo not given) | -0.813
O=C(CN1CCC(c2ccnn2CCO)CC1)NCc1cccs1 | -10.4
Cc1cc(C(=O)N2CCC(n3nc(C)cc3C)C2)c2ccc(F)cc2n1 (stereo not given) | -5.08
Cc1cc(NC(=O)CCN(CC2CCOC2)C2CC2)no1 (stereo not given) | -0.794
Cn1ccnc1-c1cnn(CC(=O)Nc2ccnn2C)c1 | -10.1
c1cncc(N2CCCC3(CN(Cc4cccs4)CCO3)C2)c1 (stereo not given) | 11.5
O=C(C1CC1)N1CCc2ccccc2C12CCNCC2 | 5.35
Cc1nn(C)c2nc(N(Cc3ccccn3)CC3CCCO3)sc12 (stereo not given) | -1.01
COC1CCC[C@@H]2CN(Cc3csc(C)n3)C[C@H]12 (stereo not given in full) | -110

SMILES | cytotoxicity at 10 µM [%]
COc1ccc(Br)cc1Cn1nc(C(N)=O)ccc1=O | 8.09
CC(C)Oc1cccc(CN(C)C(=O)Cc2ccon2)c1 | -2.09
Cc1ccc(C(F)(F)F)cc1C(=O)N[C@H]1CN(CCO)C[C@@H]1C1CC1 | 0.292
O=C(NC1CCN(c2ncccn2)CC1)c1cc2c(cc1O)CCCC2 | 8
CCN1CC2(CCCCN2C(=O)c2ccsc2)CC1=O (stereo not given) | 5.97
CC(C)Nc1cc(-c2c[nH]nc2C2CCN(C(=O)C3CCC3)C2)ccn1 (stereo not given) | 81.8
CN1C(=O)CCCC12CCCN(C(=O)c1ccoc1)C2 (stereo not given) | -4.04
CC(C)(C)n1ncc2c1CCCC2NCc1ccsc1 (stereo not given) | 3.59
CCNC(=O)NC[C@H]1COCc2nc3cc(OC)ccc3n21 | -2.3
CCCN(CCO)C(=O)C1CCC(=O)N(Cc2ccc(Cl)cc2)C1 (stereo not given) | 10.4
c1nn(C2CCCCC2)cc1-c1cncn1CCCN1CCCCC1 | 2.37
CCN(CC)C(=O)N1CCN(Cc2cnc(C)nc2)[C@H]2CS(=O)(=O)C[C@H]21 | -8.84
Cc1csc(CCNC(=O)N2CCC(C(N)=O)CC2)n1 | -2.71
Cc1cccc(CNC(=O)Nc2ccn(CCCC(=O)N(C)C)n2)c1 | 2
Cc1cc(CN2CCN(CC3CC3)[C@@H]3CS(=O)(=O)C[C@@H]32)ccc1F | -1.37
CC(C1CCN(Cc2c(Cl)ccc(O)c2Cl)CC1)N1CCN(C)CC1 (stereo not given) | -12
CCCc1nc(N[C@H]2COC[C@@H]2N2CCCCC2)c2cnn(C)c2n1 | 0.727
COc1ccc(S(=O)(=O)NCCC(O)c2ccccc2)c(C)c1 (stereo not given) | 0.174
COC1(CNC(=O)c2ccc(F)c(F)c2)CCSC1 (stereo not given) | -2.11
CCn1cc(CN2CCCN(C(=O)Cc3cccs3)CC2)cn1 | -2.76
COCC(C)N1CCN(CCc2ccc3c(c2)CCO3)CC1 (stereo not given) | 4.16
CCN1CC2(CC1=O)CN(C(=O)C(C)C)CCN(S(=O)(=O)CC)C2 (stereo not given) | 16
